Measured values: ChEMBL document CHEMBL2417390 (J Med Chem, 2013)

Legend:
Aromatase = molecular target: T1, Aromatase (Homo sapiens, UniProt P11511); experiment: Inhibition of CYP19 in human placental microsomes using [1beta-3H]androstenedione as substrate by 3H2O-method; design: species or system Placenta
T1 sequence (P11511 whole entry): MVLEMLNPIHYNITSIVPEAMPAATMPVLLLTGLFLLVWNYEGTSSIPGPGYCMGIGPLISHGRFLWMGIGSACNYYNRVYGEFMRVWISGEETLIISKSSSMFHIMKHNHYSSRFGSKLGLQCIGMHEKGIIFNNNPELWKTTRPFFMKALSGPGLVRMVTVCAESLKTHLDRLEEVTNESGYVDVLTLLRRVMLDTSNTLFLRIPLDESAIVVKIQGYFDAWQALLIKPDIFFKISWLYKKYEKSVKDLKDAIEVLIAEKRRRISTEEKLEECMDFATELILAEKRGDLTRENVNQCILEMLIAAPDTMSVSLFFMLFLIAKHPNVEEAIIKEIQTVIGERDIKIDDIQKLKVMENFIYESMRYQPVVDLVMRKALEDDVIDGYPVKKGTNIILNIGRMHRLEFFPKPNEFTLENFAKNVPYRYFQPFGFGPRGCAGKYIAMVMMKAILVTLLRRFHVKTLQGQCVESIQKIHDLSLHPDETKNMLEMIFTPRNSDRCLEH
Procedure, shortened: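 Human placental microsomes as the aromatase source. Product formation was read by the 3H2O release method with [1β-3H]androstenedione at 500 nM as substrate.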

Cytochrome P450 3A4 = Cytochrome P450 3A4 (Homo sapiens, UniProt P08684); experiment: Inhibition of recombinant CYP3A4 (unknown origin) expressed in baculovirus-infected insect microsomes; format: ADME, Microsome
Chain of Cytochrome P450 3A4 (P08684 whole entry): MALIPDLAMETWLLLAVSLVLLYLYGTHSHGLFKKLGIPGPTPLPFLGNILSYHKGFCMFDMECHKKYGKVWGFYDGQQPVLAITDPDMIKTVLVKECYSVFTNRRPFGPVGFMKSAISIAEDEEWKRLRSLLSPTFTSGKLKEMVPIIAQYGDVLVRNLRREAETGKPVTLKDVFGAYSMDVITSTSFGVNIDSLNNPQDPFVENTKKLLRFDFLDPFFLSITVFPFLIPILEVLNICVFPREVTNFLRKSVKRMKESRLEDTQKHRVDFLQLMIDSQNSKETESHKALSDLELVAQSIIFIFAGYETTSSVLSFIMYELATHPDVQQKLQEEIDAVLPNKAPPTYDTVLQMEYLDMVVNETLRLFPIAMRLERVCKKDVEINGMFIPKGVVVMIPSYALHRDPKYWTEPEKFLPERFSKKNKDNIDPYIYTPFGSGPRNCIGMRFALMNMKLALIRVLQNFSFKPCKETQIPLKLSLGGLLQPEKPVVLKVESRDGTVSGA
Procedure, shortened: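 Recombinant CYP3A4 in baculovirus-infected insect microsomes (Supersomes), assayed following the supplier's protocol.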

Homo sapiens = organism: Homo sapiens; experiment: Selectivity factor, ratio of IC50 for human CYP11B1 to IC50 for human CYP11B2
[1] = molecular target: T2, Cytochrome P450 11B1, mitochondrial (Homo sapiens, UniProt P15538); experiment: Inhibition of human CYP11B1 expressed in hamster V79MZh cells using [1,2-3H]-11-deoxycorticosterone as substrate; format: cell-based
T2 sequence (P15538 whole entry): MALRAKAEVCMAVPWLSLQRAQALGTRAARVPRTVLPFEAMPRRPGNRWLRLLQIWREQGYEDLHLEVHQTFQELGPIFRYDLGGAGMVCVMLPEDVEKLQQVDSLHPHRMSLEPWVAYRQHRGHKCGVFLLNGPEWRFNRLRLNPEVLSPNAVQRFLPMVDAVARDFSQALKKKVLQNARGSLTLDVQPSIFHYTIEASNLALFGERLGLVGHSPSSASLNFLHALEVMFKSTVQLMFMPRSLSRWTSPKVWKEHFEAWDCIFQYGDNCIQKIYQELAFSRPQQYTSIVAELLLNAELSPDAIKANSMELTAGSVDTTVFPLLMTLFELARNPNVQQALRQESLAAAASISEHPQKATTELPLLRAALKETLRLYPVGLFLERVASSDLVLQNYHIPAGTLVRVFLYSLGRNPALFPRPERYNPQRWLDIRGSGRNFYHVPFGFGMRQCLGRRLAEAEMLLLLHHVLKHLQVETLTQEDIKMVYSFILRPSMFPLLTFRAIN

[2] = molecular target: T3, Cytochrome P450 11B2, mitochondrial (Homo sapiens, UniProt P19099); experiment: Inhibition of human CYP11B2 expressed in hamster V79MZh cells using [1,2-3H]-11-deoxycorticosterone as substrate; format: cell-based
T3 sequence (P19099 whole entry): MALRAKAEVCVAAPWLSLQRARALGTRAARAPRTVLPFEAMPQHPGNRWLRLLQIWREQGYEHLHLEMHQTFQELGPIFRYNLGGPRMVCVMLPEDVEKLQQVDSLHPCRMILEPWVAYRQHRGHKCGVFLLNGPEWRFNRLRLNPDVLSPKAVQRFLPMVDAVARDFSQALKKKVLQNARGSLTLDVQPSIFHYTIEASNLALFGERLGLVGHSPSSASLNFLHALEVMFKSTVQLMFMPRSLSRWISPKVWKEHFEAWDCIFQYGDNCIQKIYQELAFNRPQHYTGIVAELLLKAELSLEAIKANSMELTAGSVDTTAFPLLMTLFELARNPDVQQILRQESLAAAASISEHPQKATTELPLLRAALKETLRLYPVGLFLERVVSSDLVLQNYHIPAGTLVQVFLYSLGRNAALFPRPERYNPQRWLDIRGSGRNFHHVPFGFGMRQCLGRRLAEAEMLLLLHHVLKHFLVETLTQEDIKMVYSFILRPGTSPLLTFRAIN

[3] = molecular target: T4, Steroid 17-alpha-hydroxylase/17,20 lyase (Homo sapiens, UniProt P05093); experiment: Inhibition of human CYP17 expressed in Escherichia coli using 1,2[3H]-progesterone as substrate in presence of NADPH
T4 sequence (P05093 whole entry): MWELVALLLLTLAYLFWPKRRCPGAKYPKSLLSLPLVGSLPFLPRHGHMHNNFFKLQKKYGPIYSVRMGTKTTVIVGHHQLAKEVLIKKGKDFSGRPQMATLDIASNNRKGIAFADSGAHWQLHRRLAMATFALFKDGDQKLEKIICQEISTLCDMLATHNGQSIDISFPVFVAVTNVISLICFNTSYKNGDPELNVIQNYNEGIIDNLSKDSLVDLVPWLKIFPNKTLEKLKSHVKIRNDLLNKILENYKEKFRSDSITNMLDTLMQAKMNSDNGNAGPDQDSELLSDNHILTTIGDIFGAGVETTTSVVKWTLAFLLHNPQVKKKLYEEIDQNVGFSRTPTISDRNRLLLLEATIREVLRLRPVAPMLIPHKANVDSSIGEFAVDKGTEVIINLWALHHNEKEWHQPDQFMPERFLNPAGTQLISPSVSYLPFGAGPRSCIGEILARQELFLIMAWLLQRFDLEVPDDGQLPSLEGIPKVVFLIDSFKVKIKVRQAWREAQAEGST
Procedure, shortened: (§1)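 Human CYP17 was recombinantly expressed in E. coli. The substrate was progesterone at 25 µM, with NADPH as cofactor.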

[4] = molecular target: T4, Steroid 17-alpha-hydroxylase/17,20 lyase; experiment: Inhibition of human CYP17; procedure, shortened: as §1
[5] = molecular target: T4, Steroid 17-alpha-hydroxylase/17,20 lyase; experiment: Inhibition of human CYP17 expressed in Escherichia coli using 1,2[3H]-progesterone as substrate at 2000 nM in presence of NADPH relative to control; details: read-out: INH
[6] = molecular target: T3, Cytochrome P450 11B2, mitochondrial; experiment: Inhibition of human CYP11B2

Structure (SMILES)	IC50 (Aromatase) [nM]	IC50 (Cytochrome P450 3A4) [nM]	Ratio IC50 (Homo sapiens)	IC50 [1] [nM]	IC50 [2] [nM]	IC50 [3] [nM]	IC50 [4] [nM]	inhibition at 2 µM [5] [%]	IC50 [6] [nM]
c1cncc(-c2ccc3ccccc3c2)c1							3000		
N#Cc1ccc(C2CCCc3cncn32)cc1 (stereo not drawn) [FADROZOLE]								< 5	
COc1ccc2ccc(-c3cccnc3)cc2c1	> 2000						721		68
COc1ccc2ccc(-c3cncc(O)c3)c(Cl)c2c1	> 2000	6720	546	7100	13	11			
COc1cncc(-c2ccc3ccc(OC)cc3c2Cl)c1	> 2000	> 10000	19	447	24	94			
COc1ccc2ccc(-c3cncnc3)c(Cl)c2c1	> 2000	> 10000	170	12300	72	632			
COc1ccc2ccc(-c3cncc(F)c3)c(Cl)c2c1	> 2000	> 10000	37	1410	38	454			
COc1cncc(-c2ccc3ccc(O)cc3c2Cl)c1	> 2000	4200	16	245	15	185			
COc1ccc2ccc(-c3cccnc3)c(Cl)c2c1F	> 2000	1010	104	2930	28	147			
Oc1ccc2ccc(-c3cccnc3)c(Cl)c2c1F	> 2000	> 10000	9	224	25	375			
Oc1ccc2ccc(-c3cccnc3)c(Cl)c2c1	> 2000	1760	9	235	26	64			

The next lines start with the values.

IC50 (Aromatase) [nM]	IC50 (Cytochrome P450 3A4) [nM]	Ratio IC50 (Homo sapiens)	IC50 [1] [nM]	IC50 [2] [nM]	IC50 [3] [nM]	IC50 [4] [nM]	inhibition at 2 µM [5] [%]	IC50 [6] [nM]	Structure (SMILES)
> 2000	1260	39	1160	30	523				Oc1ccc2ccc(-c3cccnc3)c(F)c2c1
> 2000	2150	110	2430	22	1520				Oc1ccc2ccc(-c3cncnc3)c(Cl)c2c1
> 2000	3560	94							COc1ccc2ccc(-c3cccnc3)c(Cl)c2c1
> 2000	5050	104	2820	27	16				Oc1cncc(-c2ccc3ccc(O)cc3c2Cl)c1
> 2000	1740	4	238	66	1030				Oc1ccc2ccc(-c3cncc4ccccc34)c(Cl)c2c1
> 2000	> 10000	7	362	54	294				COc1ccc2ccc(-c3cncc4ccccc34)c(Cl)c2c1
> 2000	3580	15	450	33	525				Oc1ccc2ccc(-c3cncc(F)c3)c(Cl)c2c1
> 2000	> 10000	95	1610	17	106				COc1ccc2ccc(-c3cccnc3)c(F)c2c1
